Source: PubChem BioAssay
Shown are actives, neighbours in structure and some others; about 3.5% of the full set was active somewhere.
FXIa inh 1536 = human FXIa protease inhibitors, primary screen, biochemical, 1536-well; Coagulation factor XI (Homo sapiens), P03951; purified FXIa, Boc-Glu-Ala-Arg-AMC fluorogenic substrate; inhibition, % at 5 µM; 220,000 tested, 0.14% active;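 active = inhibition of at least 40%; inactive = inhibition below 40%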;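 note: fluorescence of freed AMC excited at 355 nm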
STAT3 act = IL-6 driven STAT3 reporter potentiators, primary screen, U3A cells, luciferase, luminescence, MLSCN library | IL-6 STAT3-luciferase reporter; 100% = signal with IL-6 EC80 alone | activation (% of control), % at 5.6 µM | 190,000 tested, 0.91% active;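 active = activation above the screen-wide mean of compound activation plus 3 SD, cut at about 130% in these data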
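Test system: human U3A cells carrying STAT3-luciferase construct; control set: IL-6-only wells as 100% reference; timing: compound pre-incubation 1 h before IL-6, then 6 h stimulation at 37 °C; also added: IL-6 stimulus at 33 ng/mL final; evaluation: % activation versus median of IL-6-stimulated wells; detection: reporter luminescence signal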
KLK5 inh = human KLK5 protease inhibitors, primary screen, biochemical, 1536-well. recombinant hK5, fluorogenic AMC substrate cleavage. Kallikrein-5 (Homo sapiens), Q9Y337. inhibition, % at 5 µM. 210,000 tested, 0.59% active;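 active = inhibition of 40% or more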
AHR activator = AHR activators, primary screen, cell-based, luminescence, luciferase reporter, human; 320,000 tested, 2.5% active; AID 2796, 2010; activation, % at 5 µM; AHR-responsive luciferase reporter cells; Aryl hydrocarbon receptor (Homo sapiens), P35869; in the data active = activation above about 47%
FXIIa inh 1536 = human FXIIa protease inhibitors, primary screen, biochemical, 1536-well; 220,000 tested, 0.3% active; inhibition, % at 5 µM; purified FXIIa, Boc-QGR-AMC fluorogenic substrate, 2 h; AID 800, 2007; in the data active = inhibition above about 40%
Target sequence (P00748 20-372 limits assumed): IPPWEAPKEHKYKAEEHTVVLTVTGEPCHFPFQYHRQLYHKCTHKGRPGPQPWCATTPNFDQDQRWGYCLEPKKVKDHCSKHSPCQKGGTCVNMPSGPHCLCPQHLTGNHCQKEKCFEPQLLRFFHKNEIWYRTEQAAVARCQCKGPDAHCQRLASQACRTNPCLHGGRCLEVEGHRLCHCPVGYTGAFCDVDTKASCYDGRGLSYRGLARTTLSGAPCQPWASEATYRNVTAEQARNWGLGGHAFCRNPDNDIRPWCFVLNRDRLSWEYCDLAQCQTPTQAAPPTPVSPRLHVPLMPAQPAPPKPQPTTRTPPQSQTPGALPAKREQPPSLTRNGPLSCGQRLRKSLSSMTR
Target sequence (P00748 373-615 limits assumed): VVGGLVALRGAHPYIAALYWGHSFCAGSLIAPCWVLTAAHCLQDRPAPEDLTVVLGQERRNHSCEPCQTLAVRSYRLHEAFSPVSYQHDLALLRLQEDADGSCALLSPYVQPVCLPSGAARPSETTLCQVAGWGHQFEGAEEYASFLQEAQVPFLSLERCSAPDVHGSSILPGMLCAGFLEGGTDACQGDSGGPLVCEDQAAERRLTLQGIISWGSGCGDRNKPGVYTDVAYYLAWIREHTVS
thrombin 1536 = human alpha-thrombin inhibitors, primary screen, counter-screen for coagulation protease inhibitor project, biochemical, 1536-well, fluorogenic AMC substrate. Boc-VPR-AMC fluorogenic substrate cleavage. Prothrombin (Homo sapiens), P00734. AID 1046, 2008. 220,000 tested, 0.26% active. inhibition, % at 5 µM;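 active = inhibition at or above 40%; inactive = inhibition below 40%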
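System: human alpha-thrombin protein; Compound dosing: one concentration per compound, 5 µM, with 0.2% DMSO; Timing: reaction at room temperature; Technique: AMC fluorescence, 355/460 nm; Controls: enzyme without compound as high, wells lacking enzyme as low.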
AHR act cf = AHR activators, confirmation, cell-based, luminescence, luciferase reporter, human. human cells, AHR-responsive luciferase reporter. shares compounds with AHR activator. activation, % at 9 µM. 2,300 tested, 87% active; in the data active = activation above about 49%;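 note: HepG2 hepatoma cells carrying a DRE-driven firefly luciferase reporter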
PXR counter = human PXR activators, counter-screen for AHR activator project, cell-based, luciferase luminescence. shares compounds with AHR activator. AID 434939, 2010. activation, % at 11.6 µM. 2,300 tested, 88% active. cell-based PXR reporter; in the data active = activation above about 11%;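 note: human hepatoma DPX-2 cells expressing full-length human PXR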
A number is an active result.

What do the screens show for `Cn1c(SCC(=O)NCC2CCCO2)nc2c([nH]c3ccccc32)c1=O` (stereo unspecified)?
FXIa inh 1536: inactive; STAT3 act: inactive; KLK5 inh: inactive; AHR activator: inactive; FXIIa inh 1536: inactive; thrombin 1536: inactive

What do the screens show for `Cc1cccc(NC(=O)C2CCCN(c3cnccn3)C2)c1` (stereo unspecified)?
AHR activator: 88; AHR act cf: 70; PXR counter: 32

How did Cc1ccc(C)c(/C(O)=C2\C(=O)C(=O)N(CCCN3CCOCC3)C2c2cccnc2)c1 (stereo unspecified) do in these assays?
FXIa inh 1536: inactive; STAT3 act: inactive; KLK5 inh: inactive; FXIIa inh 1536: inactive; thrombin 1536: inactive

Results for O=c1[nH]c(=O)c2ncc(-c3ccc(Cl)cc3)nc2[nH]1 ?
FXIa inh 1536: inactive; STAT3 act: inactive; KLK5 inh: inactive; AHR activator: inactive; thrombin 1536: inactive

What do the screens show for `S=c1[nH]c(-c2ccccc2)cn1/N=C/c1cccnc1`?
FXIa inh 1536: inactive; KLK5 inh: inactive; AHR activator: 82; FXIIa inh 1536: inactive; thrombin 1536: inactive; AHR act cf: 102; PXR counter: 17

What do the screens show for `Nc1nc(-c2cccnc2)nc2sc3c(c12)CCCC3`?
FXIa inh 1536: inactive; STAT3 act: inactive; KLK5 inh: inactive; AHR activator: 118; FXIIa inh 1536: inactive; thrombin 1536: inactive; AHR act cf: 90; PXR counter: 72

What do the screens show for `CCc1cccc(NC(=O)C2CCCN(c3cnccn3)C2)c1` (stereo unspecified)?
AHR activator: 91; AHR act cf: 58; PXR counter: 41

Results for Cc1ccc([N+](=O)[O-])cc1NC(=O)c1ccc2c(c1)OCO2 ?
FXIa inh 1536: inactive; STAT3 act: inactive; KLK5 inh: inactive; AHR activator: 115; FXIIa inh 1536: inactive; thrombin 1536: inactive; AHR act cf: 100; PXR counter: 25

Results for CCN(CC)C(=O)c1sc2nc(-c3ccccn3)[nH]c(=O)c2c1C ?
AHR activator: 83; AHR act cf: inactive; PXR counter: 52

Results for N#Cc1ccc(C23OCCN2CCn2nc4ccccc4c23)cc1 (stereo unspecified) ?
AHR activator: 103; AHR act cf: 109; PXR counter: 95

Results for Cc1cc(C)c2[nH]c(O)c(N=NC(=S)NCC3CCCO3)c2c1 (stereo unspecified) ?
FXIa inh 1536: inactive; STAT3 act: inactive; KLK5 inh: inactive; AHR activator: 124; FXIIa inh 1536: inactive; thrombin 1536: inactive; AHR act cf: 100; PXR counter: 114

Results for C/C(=N\OC(=O)c1ccc(C)cc1)c1c(C)nc2cc(C)ccn12 ?
FXIa inh 1536: inactive; STAT3 act: inactive; KLK5 inh: inactive; AHR activator: inactive; FXIIa inh 1536: inactive

Results for Cc1cc(OCCCC(=O)Nc2cccc(-n3cnnn3)c2)ccc1Cl ?
AHR activator: inactive

What do the screens show for `Cc1cc(C)cc(NC(=O)CCN2CC(C)OC(C)C2)c1` (stereo unspecified)?
FXIa inh 1536: inactive; STAT3 act: inactive; KLK5 inh: inactive; AHR activator: inactive; FXIIa inh 1536: inactive; thrombin 1536: inactive

How did COc1ccc2c(c1)[nH]c1c(N3CCN(Cc4ccc5c(c4)OCO5)CC3)ncnc12 do in these assays?
FXIa inh 1536: inactive; STAT3 act: inactive; KLK5 inh: inactive; AHR activator: inactive; FXIIa inh 1536: inactive; thrombin 1536: inactive

Results for CCOc1ncccc1C(=O)OCC(=O)Nc1ccc(C(C)C)cc1 ?
FXIa inh 1536: inactive; STAT3 act: inactive; KLK5 inh: inactive; AHR activator: inactive; FXIIa inh 1536: inactive; thrombin 1536: inactive

What do the screens show for `COc1ccccc1-c1nnc(-c2ccc(C)cc2)o1`?
AHR activator: 81; AHR act cf: 123; PXR counter: 39

Results for COc1ccc(C2=CC(=O)C[C@H](c3ccc4c(c3)OCO4)C2)cn1 ?
AHR activator: inactive

How did O=C1CCC(c2ccccc2)=NN1 do in these assays?
FXIa inh 1536: inactive; STAT3 act: inactive; KLK5 inh: inactive; AHR activator: inactive; FXIIa inh 1536: inactive; thrombin 1536: inactive

How did c1cncc(-c2nc(-c3ccc4c(c3)OCO4)cs2)c1 do in these assays?
FXIa inh 1536: inactive; STAT3 act: inactive; KLK5 inh: inactive; AHR activator: 95; FXIIa inh 1536: inactive; thrombin 1536: inactive; AHR act cf: 80; PXR counter: 27

Results for CCOc1ccc(S(=O)(=O)NCCC(=O)OCC(=O)NC(=O)c2cccn2C)cc1 ?
AHR activator: inactive

Results for N#CC(C#N)=C1C=CC=CN1/C(=C\c1ccco1)C(=O)c1ccc(Br)cc1 ?
FXIa inh 1536: inactive; STAT3 act: inactive; KLK5 inh: inactive; AHR activator: 189; FXIIa inh 1536: inactive; thrombin 1536: inactive; AHR act cf: 180; PXR counter: 61

What do the screens show for `O=C(OCC(=O)N1CCCc2ccccc21)c1c(F)cccc1F`?
AHR activator: inactive

Results for Cc1ccc(C)c(S(=O)(=O)N/N=C/c2ccc(N3CCOCC3)cc2)c1 ?
FXIa inh 1536: inactive; KLK5 inh: inactive; AHR activator: inactive; FXIIa inh 1536: inactive; thrombin 1536: inactive

What do the screens show for `Cc1ccc(CNC(=O)c2ccc(OCC3CCCO3)cc2)cc1` (stereo unspecified)?
FXIa inh 1536: inactive; STAT3 act: inactive; KLK5 inh: inactive; AHR activator: inactive; FXIIa inh 1536: inactive; thrombin 1536: inactive

How did Cc1ccc(NC(=O)NCc2nc3ccccc3n2C)cc1 do in these assays?
AHR activator: inactive

What do the screens show for `O=C(NC(=S)NCCc1ccccn1)c1ccco1`?
FXIa inh 1536: inactive; STAT3 act: inactive; KLK5 inh: inactive; AHR activator: inactive; thrombin 1536: inactive
